Three compounds from PMC9298314 (The Febs Journal, 2021) can be followed below.

Peptide text beside a SMILES is read from it.

The test system of data set [1] is MDA‐MB‐231. In words: CellTiter‐Blue cell viability assay. The class given is cell-based, human. The following applies: read-out: IC50 (µM) MDA‐MB‐231, 24 h, peptide 0.01 to 100 µM, serum‐free medium. In outline: (§1)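 Cells were seeded per mL as follows: BT‑20, SKBR3 and Hs68 at 1.5×10⁵; BT‑474 at 3.0×10⁵; MCF 10A at 4.0×10⁵; MDA‑MB‑231 at 1.0×10⁵. After 24 h, wells were PBS‑washed twice and exposed to test compound in complete serum‑free medium for 24 h at 37 °C, 5% CO₂. CellTiter‑Blue was added for 3 h and fluorescence read at 560/590 nm. Untreated cells set 100%, 1% Triton X‑100 set 0%. IC50 came from a log(inhibitor)–normalized response fit, using independent cultures on different days.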

The test system of data set [2] is BT‐20. In words: CellTiter‐Blue cell viability assay. It is filed as cell-based, human. The following applies: read-out: IC50 (µM) BT‐20, 24 h, peptide 0.01 to 100 µM, serum‐free medium. Summed up: as §1
Data set [3] deals with BT‐474. In words: CellTiter‐Blue cell viability assay. It is filed as cell-based, human. The following applies: read-out: IC50 (µM) BT‐474, 24 h, peptide 0.01 to 100 µM, serum‐free medium. Summed up:
as §1

Data set [4] deals with SKBR3. Put plainly: CellTiter‐Blue cell viability assay. The class given is cell-based, human. The following applies: read-out: IC50 (µM) SKBR3, 24 h, peptide 0.01 to 100 µM, serum‐free medium. Summed up:
as §1

In data set [5] the test system is MCF 10A. In words: CellTiter‐Blue cell viability assay. It is filed as cell-based, human. The following applies: read-out: IC50 (µM) MCF 10A, 24 h, peptide 0.01 to 100 µM, serum‐free medium. Summed up:
as §1

Data set [6] deals with Hs68. Put plainly: CellTiter‐Blue cell viability assay. The class given is cell-based, human. The following applies: read-out: IC50 (µM) Hs68, 24 h, peptide 0.01 to 100 µM, serum‐free medium. Summed up: as §1
Data set [7] relates to human red blood cells (RBCs). Put plainly: Hemolytic activity. It is filed as cell-based. The following applies: 100 µM peptide, human RBCs 0.25% v/v in PBS pH 7.4, 24 h, 37 °C. In outline:
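Blood spun 1000 g for 10 min at 4 °C and washed three times. RBCs held at 0.25% v/v in PBS pH 7.4 with a peptide series (0.01–100), 24 h at 37 °C with gentle agitation. After spinning 1000 g for 5 min at 4 °C, supernatant hemoglobin read at A415. PBS is 0% and 1% Triton X‐100 is 100%; melittin served as peptide control. % = (A − Aneg)/(Apos − Aneg) × 100.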

Data set [8] relates to MDA‐MB‐231. Put plainly: Internalization of CF‐labeled peptide, flow cytometry and confocal microscopy. It is filed as cell-based, human. The following applies: CF‐labeled peptide 1 µM, flow cytometry. In outline:
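Cells seeded 5.0 × 10⁴ per well for 24 h, then washed. Exposed to CF‐labelled peptide (final 1) for 15, 60, 360 and 1440 min at 37 °C, 5% CO₂. Collected and washed; 10 000 cells read by flow cytometry, with autofluorescence subtracted. Duplicates on three independent days.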
In general terms: Flow cytometry measures light scatter and fluorescence of single cells or particles in a stream.

The IC50 is the concentration needed to halve the response being measured. In the case of `C[C@H](NC(=O)[C@H](CCCCN)NC(=O)[C@H](Cc1ccc(O)cc1)NC(=O)[C@H](CCCCN)NC(=O)[C@H](CCCCN)NC(=O)[C@H](CCCCN)NC(=O)[C@H](Cc1ccc(O)cc1)NC(=O)[C@H](CCCNC(=N)N)NC(=O)[C@H](CCCCN)NC(=O)[C@@H](N)CCCCN)C(=O)N[C@@H](Cc1ccc(O)cc1)C(=O)N[C@@H](CCCCN)C(=O)N1CCC[C@H]1C(=O)N[C@@H](Cc1ccc(O)cc1)C(=O)N[C@@H](CCCCN)C(=O)N[C@@H](CCCCN)C(=O)N[C@@H](CCCCN)C(=O)N[C@@H](CCCCN)C(=O)N[C@@H](CCCCN)C(=O)N[C@@H](Cc1ccccc1)C(N)=O` [vCPP0275] (H-KKRYKKKYKAYKPYKKKKKF-NH2), the IC50 is more than 100 µM in data set [1]; 44.8 ± 1.1 µM in data set [2]; more than 100 µM in data set [3]; 34 ± 1 µM in data set [4]; more than 100 µM in data set [5]; more than 100 µM in data set [6]. Further, the “H max (% hemolysis at the highest concentration tested)” value in data set [7] amounted to 14.6 ± 0.9%.
For `CC(C)C[C@H](NC(=O)CNC(=O)[C@H](CC(C)C)NC(=O)[C@H](CC(C)C)NC(=O)[C@H](CCC(N)=O)NC(=O)[C@H](CCCNC(=N)N)NC(=O)[C@H](CC(C)C)NC(=O)[C@@H](NC(=O)[C@H](CC(C)C)NC(=O)[C@H](CCCNC(=N)N)NC(=O)[C@@H](N)CCCNC(=N)N)[C@@H](C)O)C(=O)NCC(=O)N[C@@H](CO)C(=O)N[C@@H](CCCNC(=N)N)C(=O)N[C@@H](CCCNC(=N)N)C(=O)N[C@@H](CCCNC(=N)N)C(=O)N[C@@H](CCCNC(=N)N)C(=O)N[C@@H](CCCNC(=N)N)C(=O)N[C@@H](CO)C(=O)N[C@@H](CCCNC(=N)N)C(N)=O` [vCPP0769] (H-RRLTLRQLLGLGSRRRRRSR-NH2), the IC50 in data set [1] was determined as 9 ± 0.1 µM; in data set [2], 3.5 ± 1.5 µM; in data set [3], 37.5 ± 1.7 µM; in data set [4] it was 21.1 ± 2 µM; in data set [5] it was 55.4 ± 1.7 µM; in data set [6] it was 53.4 ± 0.7 µM. The “H max (% hemolysis at the highest concentration tested)” value in data set [7] was determined as 56.2 ± 1.5%.
Regarding “CF‐WRRRYRRWRRRRRWRRRPRR‐amide [CF‐vCPP2319]”, in data set [8], the “Fluorescence intensity decay with time, MDA‐MB‐231” value is “decreases slowly during 24 h”.
